{"data": "Published values pooled from the literature", "target": "Cytoplasmic tyrosine-protein kinase BMX (BMX, Homo sapiens, UniProt P51813)", "Sequence (P51813 1-675, as in one of the studies)": "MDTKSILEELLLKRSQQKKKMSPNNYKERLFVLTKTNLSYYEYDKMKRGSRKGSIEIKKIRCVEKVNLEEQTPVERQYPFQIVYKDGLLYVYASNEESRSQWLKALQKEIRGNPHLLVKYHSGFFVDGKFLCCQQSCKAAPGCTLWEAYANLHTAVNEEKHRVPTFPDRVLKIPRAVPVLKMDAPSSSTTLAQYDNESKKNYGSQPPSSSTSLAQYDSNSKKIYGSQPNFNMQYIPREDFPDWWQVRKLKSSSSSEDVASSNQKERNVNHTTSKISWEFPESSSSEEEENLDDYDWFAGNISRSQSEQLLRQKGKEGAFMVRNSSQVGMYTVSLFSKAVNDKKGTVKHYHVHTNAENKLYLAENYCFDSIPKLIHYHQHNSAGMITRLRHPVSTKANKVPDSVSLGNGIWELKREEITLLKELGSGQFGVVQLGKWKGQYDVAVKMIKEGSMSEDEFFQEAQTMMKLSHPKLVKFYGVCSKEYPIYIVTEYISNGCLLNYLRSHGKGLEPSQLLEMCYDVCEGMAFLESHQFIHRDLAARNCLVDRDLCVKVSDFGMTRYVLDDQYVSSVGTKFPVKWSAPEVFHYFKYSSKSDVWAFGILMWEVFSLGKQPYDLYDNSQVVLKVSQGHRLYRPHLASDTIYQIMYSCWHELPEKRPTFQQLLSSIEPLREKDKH"}
{"SMILES": "COc1ncc2cc3ccccc3nc2c1C#N", "test": "cell-free assay, competition with immobilised ligand", "setting": "5 µM", "remaining binding [%]": 99}
{"SMILES": "C[C@@H](c1ccc(-n2cnc3c(N)ncnc32)cc1)N1CCc2nn(C)c(Cc3ccccc3)c2C1=O", "test": "binding, competition with immobilised ligand", "setting": "0.1 µM", "remaining binding [%]": 52}
{"SMILES": "COc1ccc2cc(OCC3(C(=O)O)CN(C(=O)c4ccc(F)cc4)C3)ccc2c1", "test": "cell-free assay, competition with immobilised ligand", "setting": "1 µM", "remaining binding [%]": 87}
{"SMILES": "Cc1cnc(Nc2ccc(C(=O)N3CCC(N4CCCC4)CC3)cc2)nc1-c1cc2ccccc2s1", "test": "binding, competition with immobilised ligand", "setting": "1 µM", "remaining binding [%]": 75}
{"SMILES": "Cc1cnn2ncc(-c3ccnc(N(C)C)n3)c2c1", "test": "binding", "setting": "1 µM", "remaining binding [%]": 96}
{"SMILES": "O=C(N1CCS(=O)(=O)CC1)N1C[C@H](c2ccc(OC(F)(F)F)cc2)C[C@H](c2nc(C3CC3)no2)C1", "test": "cell-free assay, competition with immobilised ligand", "setting": "1 µM", "remaining binding [%]": 100}
{"SMILES": "CN(C)c1nccc(-c2cnc3ncccn23)n1", "test": "binding", "setting": "1 µM", "remaining binding [%]": 100}
{"SMILES": "CO[C@@H](C)c1c(Nc2ccc([C@H](N(C)C(=O)C3CCS(=O)(=O)CC3)C(F)(F)F)cc2)cnc2cc(Cl)nn12", "test": "cell-free assay, competition with immobilised ligand", "setting": "1 µM", "remaining binding [%]": 99}
{"SMILES": "CN(c1nccc(-c2cnn3ncccc23)n1)C1CC1", "test": "binding", "setting": "1 µM", "remaining binding [%]": 82}
{"SMILES": "CCN1CCN(Cc2ccc(C(=O)Nc3ccc(C)c(Oc4ccc5c(c4)CC(=O)N5)c3)cc2C(F)(F)F)CC1", "test": "binding, competition with immobilised ligand", "setting": "1 µM", "remaining binding [%]": 88}
{"SMILES": "CC(=O)c1c(NS(C)(=O)=O)c2cc(-c3ccc(Cl)cc3)c(-c3ccc(Cl)cc3Cl)nc2n(C)c1=O", "test": "cell-free assay, competition with immobilised ligand", "setting": "1 µM", "remaining binding [%]": 100}
{"SMILES": "FC(F)(F)Oc1cccc(-c2cnc3ccc(-c4ccncc4)nn23)c1", "test": "cell-free assay, competition with immobilised ligand", "setting": "5 µM", "remaining binding [%]": 86}
{"SMILES": "O=C(NCC1CCOCC1)c1n[nH]cc1NC(=O)c1c(F)cccc1F", "test": "binding, competition with immobilised ligand", "setting": "1 µM", "remaining binding [%]": 100}
{"SMILES": "F[C@@H]1CCN(c2nccc(-c3cnn4ncccc34)n2)C1", "test": "binding", "setting": "1 µM", "remaining binding [%]": 83}
{"SMILES": "C[C@H](c1cccc(C#N)c1)n1cc(Cl)cc(C(N)=O)c1=N", "test": "cell-free assay, competition with immobilised ligand", "setting": "1 µM", "remaining binding [%]": 77}
{"SMILES": "COc1cnc(Nc2cccc(S(N)(=O)=O)c2)nc1N1CCN(c2ccccc2)CC1", "test": "binding, competition with immobilised ligand", "setting": "1 µM", "remaining binding [%]": 93}
{"SMILES": "C[C@@H]1CCN(c2nccc(-c3cnn4ncccc34)n2)C1", "test": "binding", "setting": "1 µM", "remaining binding [%]": 100}
{"SMILES": "O=C(NCCCN1CCOCC1)c1ccc(Nc2ncc(Cl)c(-c3ccc(Cl)s3)n2)cc1", "test": "binding, competition with immobilised ligand", "setting": "1 µM", "remaining binding [%]": 89}
{"SMILES": "N[C@@H]1CCN(c2nccc(-c3cnn4ncccc34)n2)C1", "test": "binding", "setting": "1 µM", "remaining binding [%]": 97}
{"SMILES": "O=C(c1ccc(Nc2ncc(Cl)c(-c3cc4ccccc4s3)n2)cc1)N1CCC(N2CCCC2)CC1", "test": "binding, competition with immobilised ligand", "setting": "1 µM", "remaining binding [%]": 75}
{"SMILES": "CCCOc1ccc([C@H]2[C@H](C(=O)O)[C@@H](c3ccc4c(c3)OCO4)CN2CC(=O)Nc2c(CC)cccc2CC)cc1", "test": "cell-free assay, competition with immobilised ligand", "setting": "1 µM", "remaining binding [%]": 100}
